Reference: ChEMBL document CHEMBL1144710, “epigenetic multiple ligands: mixed histone/protein methyltransferase, acetyltransferase, and class III deacetylase (sirtuin) inhibitors” (J Med Chem, 2008)
Calls of active or inactive are those of the source. The rule behind the calls is not given here.

What was measured:
[1] = target: T1, Histone-arginine methyltransferase CARM1 (Homo sapiens) (UniProt Q86X55); experiment: Inhibition of human recombinant CARM1 assessed as poly(A) binding protein 1 methylation at 100 uM
T1 sequence (whole entry): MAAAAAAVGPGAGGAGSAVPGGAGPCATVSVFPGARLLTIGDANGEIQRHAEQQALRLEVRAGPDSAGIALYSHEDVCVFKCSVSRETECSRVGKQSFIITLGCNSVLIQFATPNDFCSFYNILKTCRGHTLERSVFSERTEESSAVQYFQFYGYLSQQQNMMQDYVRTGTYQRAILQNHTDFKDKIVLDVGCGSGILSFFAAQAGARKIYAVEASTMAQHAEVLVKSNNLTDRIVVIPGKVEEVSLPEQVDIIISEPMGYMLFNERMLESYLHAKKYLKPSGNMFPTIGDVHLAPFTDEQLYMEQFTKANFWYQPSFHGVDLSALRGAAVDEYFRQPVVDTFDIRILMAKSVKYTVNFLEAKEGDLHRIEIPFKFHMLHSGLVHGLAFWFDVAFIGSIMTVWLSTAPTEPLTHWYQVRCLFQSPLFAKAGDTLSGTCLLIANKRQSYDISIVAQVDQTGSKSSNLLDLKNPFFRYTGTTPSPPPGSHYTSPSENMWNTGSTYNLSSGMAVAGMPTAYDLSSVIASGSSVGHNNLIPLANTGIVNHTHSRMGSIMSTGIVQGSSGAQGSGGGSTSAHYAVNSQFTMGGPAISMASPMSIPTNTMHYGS
In short: (§1)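 Recombinant enzymes (0.2 µg) with substrate (0.5 µg: Npl3p for PRMT1, PABP1 for CARM1, histone H3 for SET7), 0.5 µM [3H]AdoMet and 100 µM compound in PBS pH 7.4 with 3.3% v/v DMSO, 90 min at 30 °C. Products separated by 10% SDS-PAGE, transferred to PVDF, detected by fluorography on film overnight.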

[2] = target: T2, Histone-lysine N-methyltransferase SETD7 (Homo sapiens) (UniProt Q8WTS6); experiment: Inhibition of human recombinant SET7 assessed as histone H3 protein methylation at 100 uM; in short: as §1
T2 sequence (whole entry): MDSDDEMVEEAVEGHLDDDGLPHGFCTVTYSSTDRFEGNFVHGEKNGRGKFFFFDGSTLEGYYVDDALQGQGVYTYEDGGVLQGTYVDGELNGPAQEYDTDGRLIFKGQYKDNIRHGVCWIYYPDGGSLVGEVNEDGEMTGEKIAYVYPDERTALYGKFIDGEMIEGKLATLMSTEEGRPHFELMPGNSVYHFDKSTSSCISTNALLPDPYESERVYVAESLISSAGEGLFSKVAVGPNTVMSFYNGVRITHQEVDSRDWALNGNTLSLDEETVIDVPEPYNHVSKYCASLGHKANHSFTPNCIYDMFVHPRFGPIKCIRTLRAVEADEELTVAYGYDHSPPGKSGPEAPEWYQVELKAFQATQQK

Activity [1]: Active
Activity [2]: Active
SMILES: O=C1/C(=C/c2cc(Br)c(O)c(Br)c2)COC/C1=C\c1cc(Br)c(O)c(Br)c1
